As usually defined, the inhibition is the change of the read-out against control, counted positive when it falls. The kinetic solubility is the concentration staying in solution when a stock, usually in DMSO, is diluted into the medium. Usually AUC(0-t) stands for exposure summed from dosing to a finite time, without extrapolation to infinity. By bioavailability is commonly meant the share of a dose that reaches the circulation, judged against a reference dose that is usually intravenous.

In brackets after ≈: the same amount, converted by molar mass. Activity calls are given as the source filed them. The calls are words filed in the database; no cut-off is given here. A value given as a limit tells only on which side of the number the result lay.

The nature of data set [1]: Inhibition of heparin-induced K18PL tau protein aggregation assessed as thioflavin T binding by fluorescence assay relative to control. The conditions noted are these: concentration not given here.
A short description of data set [2]: Inhibition of tau40 protein aggregation by orthogonal sedimentation based SDS-PAGE relative to control. Conditions: concentration not given here. Further details: concentration or dose not given beside the values.
In the next data set the test system is HEK293. In words: Cytotoxicity against HEK293 cells up to 100 uM after 72 hrs by alamar blue assay. It is filed as cell-based. Conditions: human, hek293, 72 h. The essentials: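 HEK-293 cells were plated at 20,000 per well in DMEM with 10% FCS. After 24 h, half-log compound dilutions starting at 200 µM were added. Cells were cultured for 72 h, and viability was read by Alamar blue fluorescence. CC50 values were fitted from the curves.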
On the technique in general: Resazurin is reduced to fluorescent resorufin, in cell work by metabolically active cells.

For data set [3], the system named is Plasma. In words: Drug level in plasma of B6C3F1 mouse at 5 mg/kg, ip by LC-MS/MS analysis. It is filed as ADME, organism-based. Further details: dose 5 mg/kg, route intraperitoneal. Conditions: in vivo. The essentials:
(§1)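 Three female B6C3F1 mice per compound were given 5 mg/kg i.p. Brain and plasma were sampled at a single 1 h time point. Brain was homogenized 1:2 w/v in 10 mM ammonium acetate pH 5.7, and plasma was collected in EDTA. Samples were extracted with acetonitrile and quantified by LC-MS/MS MRM against spiked calibration curves. B/P was taken as the brain/plasma ratio.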

A short description of data set [4]: Aqueous solubility in sodium acetate buffer at pH 7.0 by turbidimetric measurements. It is filed as physicochemical. The essentials:
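Compounds were serially diluted 2.5-fold in DMSO, then diluted 100-fold into 100 mM NaOAc pH 7.0 (final 200 µM down to 0.03 µM, 1% DMSO). Plates were agitated for 2.5 h and absorbance was read at 550–700 nm with the DMSO blank subtracted. The solubility limit was taken as the concentration before the one where mean absorbance exceeded 0.03 AU.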

Data set [5] is described as follows: Inhibition of K18PL tau protein aggregation by orthogonal sedimentation based SDS-PAGE relative to control. The conditions noted are these: concentration not given here.
The test system of another data set is Brain. In words: Drug level in brain of B6C3F1 mouse at 5 mg/kg, ip by LC-MS/MS analysis. It is filed as ADME, organism-based. Further details: dose 5 mg/kg, route intraperitoneal. The conditions noted are these: in vivo. The procedure, abridged:
as §1

For the next data set, the species on record is Homo sapiens. In words: Inhibition of human full length tau40 protein-mediated bovine brain tubulin assembly at 62.5 uM by MT assembly assay. The procedure, abridged:
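Wild-type full-length human tau40 (2N4R, 25 µM) was preincubated with compound at 62.5 µM in RAB pH 6.9 for 120 min at room temperature. Bovine brain tubulin and GTP were then added, giving final concentrations of 30 µM tubulin, 20 µM tau, 50 µM compound and 2 mM GTP. Absorbance at 340 nm was read every minute for 45 min at 37 °C.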

Data set [6] can be described thus: Ratio of drug level from brain to plasma of B6C3F1 mouse at 5 mg/kg, ip by LC-MS/MS analysis. It is filed as ADME, organism-based. Further details: dose 5 mg/kg, route intraperitoneal. The procedure, abridged:
as §1

A short description of data set [7]: AUC (0.5 to 16 hrs) in plasma of B6C3F1 mouse at 5 mg/kg, po. It is filed as ADME, organism-based. Further details: time 0.5-16 hr, dose 5 mg/kg, route oral. The procedure, abridged: (§2)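 Mice were dosed by oral gavage at 5 mg/kg. […] Bioavailability was obtained by comparing plasma AUC after oral dosing with AUC after 2 mg/kg i.v.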
Data set [8] is described as follows: Oral bioavailability in B6C3F1 mouse at 5 mg/kg. It is filed as ADME, organism-based. Conditions: in vivo. The essentials: as §2
A short description of data set [9]: AUC (0.5 to 16 hrs) in plasma of B6C3F1 mouse at 2 mg/kg, iv. It is filed as ADME, organism-based. Further details: time upper 16 hr, time lower 0.5 hr, dose 2 mg/kg, route intravenous. The essentials: (§3)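 Female B6C3F1 mice, two months old, given 2 mg/kg i.v., three mice per time point at 0.5, 1, 2, 4, 8 and 16 h. Brain hemispheres were homogenized in 10 mM ammonium acetate pH 5.7, and plasma was taken from EDTA blood. Both were extracted with acetonitrile and measured by LC-MS/MS (MRM) against spiked standard curves at 4–4000 ng/mL.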

A short description of data set [10]: AUC (0.5 to 16 hrs) in brain of B6C3F1 mouse at 2 mg/kg, iv. It is filed as ADME, organism-based. Further details: time upper 16 hr, time lower 0.5 hr, dose 2 mg/kg, route intravenous. The procedure, abridged: as §3
Data set [11] in a line: Ratio of drug level from brain to plasma of B6C3F1 mouse at 2 mg/kg, iv. It is filed as ADME, organism-based. Further details: dose 2 mg/kg, route intravenous. Conditions: read-out: BPR. The procedure, abridged:
as §3

Data set [12] deals with Plasma. In words: Elimination half life in plasma of B6C3F1 mouse at 2 mg/kg, iv. It is filed as ADME, organism-based. Further details: dose 2 mg/kg, route intravenous. Conditions: in vivo. The procedure, abridged: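 Female B6C3F1 mice received 2 mg/kg i.v., three per time point. Plasma levels were measured by LC-MS/MS with 1/x-weighted calibration, averaging triplicate injections. Half-life was derived from the elimination rate constant, taken as the slope of ln plasma concentration against time over the 4, 8 and 16 h points.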

For the molecule `CC(C)NC(=O)c1nn(-c2ccc(Cl)cc2)c(=O)c2c(N)scc12`, the inhibition amounted to 83% in data set [1], 45% in data set [2] and 65% in data set [5]. For the same molecule, the Activity entry in the data set on HEK293 is on record as “Non-toxic”. The Drug uptake in the data set on Plasma [3] stood at 499 ng/mL; in the data set on Brain, 1100 ng/g. Also, the kinetic solubility in [4] turned out to be 32 µM (≈ 11.6 µg/mL). Also, in the data set listed under Homo sapiens, the inhibition result was “inactive”.
For `CC(C)NC(=O)c1nn(-c2ccc(Br)cc2)c(=O)c2c(N)scc12`, the inhibition in data set [1] came to 85%; in [2] it was 55%; in data set [5], 58%. Further, the Activity entry in the data set on HEK293 was “Non-toxic”. Further, the Drug uptake is 316 ng/mL in the data set with Plasma [3] and 641 ng/g in the data set on Brain. Besides, in data set [4], the solubility (kinetic) was determined as 13 µM (≈ 5.29 µg/mL). Moreover, the inhibition result in the data set listed under Homo sapiens was “inactive”.
On to `CC(C)OC(=O)c1nn(-c2ccc(Cl)cc2)c(=O)c2c(N)scc12`, for which the inhibition in [1] worked out at 79%; in [2], 61%; in data set [5], 44%. Further, the BPR in data set [6] was found to be 5.2. Also, the Activity entry in the data set with HEK293 was “Non-toxic”. For the same molecule, the values for the Drug uptake with Plasma [3] and in the data set on Brain were 84 ng/mL and 436 ng/g, respectively. In data set [4], this molecule came in with a solubility (kinetic) of 32 µM (≈ 11.6 µg/mL). Besides, the inhibition result in the data set filed under Homo sapiens is “inactive”.
Consider `Nc1scc2c(C(=O)O)nn(-c3ccc(Cl)cc3)c(=O)c12`, for which the inhibition in [1] is 84%; in data set [2], 62%; in data set [5], 79%. Moreover, in the data set with HEK293, the Activity entry is “Non-toxic”. In addition, the values for the Drug uptake with Plasma [3] and in the data set with Brain were 5230 ng/mL and 121 ng/g, respectively. The molecule further gave a kinetic solubility in data set [4] of more than 200 µM. Further, the inhibition result in the data set filed under Homo sapiens was “inactive”.
For `CCOC(=O)c1nn(-c2ccc(Cl)cc2)c(=O)c2c(N)scc12`, the inhibition in data set [1] stood at 71%; in data set [2], 48%; in data set [5], 70%. The Activity entry with HEK293 was “Non-toxic”. Further, the Drug uptake in the data set with Plasma [3] is 20 ng/mL; with Brain it was 67 ng/g. In addition, in data set [4], the solubility (kinetic) stood at 13 µM (≈ 4.55 µg/mL). Moreover, in the data set listed under Homo sapiens, the inhibition entry is “inactive”.
Turning to `CCNC(=O)c1nn(-c2ccc(Cl)cc2)c(=O)c2c(N)scc12`, the inhibition in [1] is 84%; in data set [2] it was 87%; in data set [5], 94%. For the same molecule, in the data set on HEK293, the Activity result is “Non-toxic”. For the same molecule, the Drug uptake in the data set on Plasma [3] was found to be 500 ng/mL; in the data set on Brain, 886 ng/g. Also, the solubility (kinetic) in [4] worked out at 32 µM (≈ 11.2 µg/mL). In addition, the inhibition result in the data set filed under Homo sapiens was “inactive”.
Consider `Nc1scc2c(C(=O)NC3CC3)nn(-c3ccc(Cl)cc3)c(=O)c12`, for which the inhibition in data set [1] is 83%; in [2], 58%; in [5], 69%. Further, the figures for the AUC(0-t) in data set [7], in [9] and in [10] were 526 ng·h/mL, 297 ng·h/mL and 469 ng·h/mL, respectively. Besides, in data set [8], the bioavailability stood at 70%. For the same molecule, the Activity result in the data set on HEK293 is “Non-toxic”. The figures for the Drug uptake with Plasma [3] and with Brain were 823 ng/mL and 1299 ng/g, respectively. This molecule also had a kinetic solubility in data set [4] of 32 µM (≈ 11.5 µg/mL). In addition, the Kp in data set [11] was found to be 1.58. In addition, the “beta t1/2” value with Plasma [12] is listed as “>= 2.5 hr”. For the same molecule, the inhibition result in the data set listed under Homo sapiens is “inactive”.
With `CNC(=O)c1nn(-c2ccc(Cl)cc2)c(=O)c2c(N)scc12`, the inhibition in data set [1] was 78%; in data set [2], 61%; in [5] it was 68%. The Activity result in the data set on HEK293 was “Non-toxic”. The Drug uptake with Plasma [3] turned out to be 70 ng/mL; in the data set on Brain, 34 ng/g. The kinetic solubility in [4] stood at 13 µM (≈ 4.35 µg/mL). Further, the inhibition result in the data set listed under Homo sapiens was “inactive”.
Turning to `CN(C)C(=O)c1nn(-c2ccc(Cl)cc2)c(=O)c2c(N)scc12`, the inhibition came out at 75% in data set [1], 69% in data set [2] and 69% in data set [5]. Also, the Activity entry in the data set on HEK293 is listed as “Non-toxic”. In addition, the Drug uptake with Plasma [3] amounted to 30 ng/mL; with Brain, 14 ng/g. This molecule came in with a solubility (kinetic) in [4] of 32 µM (≈ 11.2 µg/mL). For the same molecule, the inhibition result in the data set filed under Homo sapiens is “inactive”.
For the molecule `CCN(C)C(=O)c1nn(-c2ccc(Cl)cc2)c(=O)c2c(N)scc12`, the inhibition in data set [1] worked out at 75%; in [2] it was 58%; in data set [5], 62%. Besides, the Activity result in the data set on HEK293 is “Non-toxic”. Moreover, the Drug uptake with Plasma [3] came to 138 ng/mL; in the data set on Brain it was 122 ng/g. In data set [4], this molecule returned a kinetic solubility of 80 µM (≈ 29 µg/mL). Further, in the data set filed under Homo sapiens, the inhibition entry was “inactive”.

These data come from ChEMBL document CHEMBL1158588, “Discovery of brain-penetrant, orally bioavailable aminothienopyridazine inhibitors of tau aggregation” (J Med Chem, 2010).
